Bioassay records as filed in PubChem BioAssay.
CAL PDZ FP-1 – blocks peptide binding to the human CAL PDZ domain | purified CAL PDZ, TMR-peptide fluorescence polarization, 1 h | inhibition, % at 24.9 µM | actives 0.92% (n = 300,000) | AID 602252;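 active = mean inhibition of at least 30% with at least half of replicates also reaching 30%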
ATG4B inh – inhibitors of human ATG4B cysteine protease | Q9Y4P1 | ATG4B cleavage of LC3-PLA2, NBD-HPC fluorescence, 1 h | inhibition, % at 8.33 µM | actives 0.51% (n = 340,000); in the data active = inhibition above about 40%
SR-BI DiI inh – mouse SR-BI HDL lipid transfer inhibition; inhibition, % at 12.5 µM; Q61009; ldlA[mSR-BI] CHO cells, DiI-HDL uptake fluorescence, 3 h; actives 0.96% (n = 320,000);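 active = mean replicate inhibition of at least 70% and a set share of replicates each scoring 70 or more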
Target sequence (Q61009 whole entry, looked up): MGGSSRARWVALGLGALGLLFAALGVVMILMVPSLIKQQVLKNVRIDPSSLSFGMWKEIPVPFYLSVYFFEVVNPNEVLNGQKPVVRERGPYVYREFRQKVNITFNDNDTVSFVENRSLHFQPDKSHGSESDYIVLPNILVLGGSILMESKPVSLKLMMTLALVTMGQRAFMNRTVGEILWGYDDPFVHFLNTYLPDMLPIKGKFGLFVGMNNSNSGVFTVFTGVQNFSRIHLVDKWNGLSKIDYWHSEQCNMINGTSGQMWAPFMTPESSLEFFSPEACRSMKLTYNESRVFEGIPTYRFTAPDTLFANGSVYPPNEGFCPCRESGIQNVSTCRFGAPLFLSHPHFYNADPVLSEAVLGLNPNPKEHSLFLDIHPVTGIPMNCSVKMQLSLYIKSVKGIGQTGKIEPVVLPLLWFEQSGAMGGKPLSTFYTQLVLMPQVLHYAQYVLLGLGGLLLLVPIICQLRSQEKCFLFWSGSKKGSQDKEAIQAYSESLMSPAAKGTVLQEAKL
CAL PDZ FP-2 – human CAL PDZ-peptide interaction inhibition. purified CAL PDZ, TMR-peptide fluorescence polarization, 1 h. inhibition, % at 20 µM. actives 0.02% (n = 330,000). AID 504414;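 active = highest replicate inhibition of at least 40%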
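material = purified tagged CAL PDZ domain construct (CerCALP) | compound dosing = 20 µM, one dose | times = 1 h at RT | measured by = fluorescence polarization from S- and P-plane intensities, G-factor corrected | read-out = inhibition from polarization loss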
SR-BI uptake up – SR-BI HDL lipid transfer activation; actives 0.096% (n = 320,000); activation, % at 12.5 µM; CHO ldlA[mSR-BI] cells, DiI-HDL uptake fluorescence, 3 h; 100 = double the neutral-control signal;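 active = mean replicate activation of at least 60% and every replicate at or above 60%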
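Material – SR-BI-overexpressing, LDLR-lacking CHO cells · Medium – BSA-supplemented, HEPES-buffered Ham's F12, pH 7.4 · Doses – single concentration · Times – compound with DiI-HDL co-incubation, 3 h at 37 °C · Measured by – bottom-read fluorescence, 550/595 nm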
A number is an active result; – = inactive; · = no result given. A selection: hits, their analogues and other compounds. The true share with any hit is near 2.3%.

SMILES | CAL PDZ FP-1 | ATG4B inh | SR-BI DiI inh | CAL PDZ FP-2 | SR-BI uptake up
Cc1ccc(-c2cc(C(=O)N/N=C\c3cnn(C)c3C)c3ccccc3n2)cc1C | – | – | 96 | · | –
CC(C)n1cc(/C=C2\NC(=O)N(c3cccc(Cl)c3)C2=O)c2ccccc21 | – | – | 98 | – | –
COc1ccc(CCNC(=O)c2ccc(OCc3c(C)noc3C)c(OC)c2)cc1 | – | – | – | – | –
O=C(NC1CCCCC1)C1CCN(c2nccs2)CC1 | 33 | – | – | – | –
CC(=O)Nc1ccc(NC(=O)COc2cccc3c2OC(C)(C)C3)cc1 | · | – | – | – | –
CC(C)(C)NC(=S)NNC(=O)c1ccncc1 | – | – | – | – | 185
O=C(N/N=C/c1ccccn1)c1cc(-c2ccc(Br)cc2)nc2ccccc12 | – | – | 76 | – | –
Cc1cc(NS(=O)(=O)c2ccc(NC(=S)Nc3ccc(Cl)cc3C)cc2)no1 | · | – | – | – | –
O=C(NCc1ccccn1)c1ccco1 | – | – | – | – | –
COc1ccc(C(=O)Nc2ccc(S(=O)(=O)Nc3ncccn3)cc2)cc1OC | · | – | – | – | –
CCC1=NN(C(=O)c2ccccc2O)C(O)(c2ccccc2)C1 (stereo not given) | – | – | 120 | – | –
Cc1cccc(C(=O)NCC(=O)NC(C)CCc2ccccc2)c1 (stereo not given) | 32 | – | – | – | –
COc1cc(CNCCc2ccccc2)ccc1OCC(N)=O | – | – | – | – | 64
Cn1c(NC(=O)c2cccc(Cn3cc(Cl)cn3)c2)nc2ccccc21 | – | – | – | – | –
CC(C)CC1c2[nH]c3ccccc3c2CCN1C(=O)c1cnccn1 (stereo not given) | · | – | · | · | ·
CC(C)(C)C(=O)Nc1nnc(SCC(=O)Nc2nccs2)s1 | – | – | – | – | –
COc1ccc(C2C(C#N)=C(N)Oc3cc(O)ccc32)cc1C (stereo not given) | – | – | 81 | – | –
COc1cc(S(=O)(=O)Nc2ccc(C(=O)NCC(=O)O)cc2)ccc1NC(C)=O | 68.4 | – | – | – | –
CCCn1c(=C(C#N)C#N)s/c(=C2\C=Cc3ccccc3N2CC)c1=O | 55 | – | – | – | –
O=C(O)c1c(-c2ccc(Cl)cc2)cn2ccccc12 | 100 | – | – | – | –
O=C(NC1CCCC1)C1CCN(c2nccs2)CC1 | · | – | – | – | –
Cc1ccc(S(=O)(=O)Nc2cccc(-n3cnnn3)c2)cc1 | 53.4 | – | – | – | –
O=C(c1cc(COc2ccccc2)on1)N1CCCC(CN2CCOCC2)C1 (stereo not given) | 52.5 | – | – | – | –
COc1ccc(N2CCN(S(=O)(=O)CCNC(=O)COc3ccccc3OC)CC2)cc1 | – | – | – | – | –
O=C(NCC(c1ccco1)N1CCCCC1)c1ccc(COc2ccc(Cl)cc2)cc1 (stereo not given) | · | – | – | – | –
SMILES | CAL PDZ FP-1 | ATG4B inh | SR-BI DiI inh | CAL PDZ FP-2 | SR-BI uptake up
Cc1cccc2sc(NC(=O)C3CC3)nc12 | – | – | – | – | –
Cc1[nH]n(-c2ccccc2)c(=O)c1N=Nc1c(O)cc(S(=O)(=O)N(C)C)c2ccccc12 | – | – | 136 | – | –
C#CCOCCOCCOCCNc1nc(N2CCN(C(=O)CCCCCCCCCCNC(=O)Cn3cc(CCCCCN)nn3)CC2)nc(N2CCN(C(=O)CCCCCCCCCCNC(=O)[C@H]([C@@H](C)CC)n3cc(CCCCN=C(N)N)nn3)CC2)n1 | – | 49 | 84 | – | –
C#CCOCCOCCOCCNc1nc(N2CCN(C(=O)[C@H](CCCCN)n3cc(CCCC)nn3)CC2)nc(N2CCN(C(=O)[C@H](CCCCN)n3cc(CCC(=O)O)nn3)CC2)n1 | – | – | – | – | –
O=C(NNC(=S)NC(=O)c1cccnc1)c1ccc(F)cc1 | – | – | – | – | –
Nc1ncnc2c1C(c1ccccc1)c1c(ccc3ccccc13)O2 (stereo not given) | – | – | – | 62.1 | –
Cc1c(NC(=O)c2cnn3c(C(F)(F)F)cc(-c4ccco4)nc23)c(=O)n(-c2ccccc2)n1C | – | – | – | – | –
COCC(=O)N1CCC(Oc2ccc(C(=O)NCc3cnc(C)cn3)cc2)CC1 | 57 | – | – | – | –
CCN(C(=O)Cn1cnc2cc([N+](=O)[O-])ccc2c1=O)C1CCS(=O)(=O)C1 (stereo not given) | · | – | – | – | –
COc1ccc(S(=O)(=O)N(C)C)cc1NC(=O)CCNC(=O)c1ccccc1OC | – | – | – | – | –
Cc1c(NC(=O)c2nn3c(C(F)(F)F)cc(-c4ccccc4)nc3c2Cl)c(=O)n(-c2ccccc2)n1C | – | – | – | – | –
COc1cc(OC)cc(C(=O)NNC(=O)c2cc3ccccc3cc2O)c1 | · | – | 113.6 | – | –
O=c1cc(O)c2ccc(O)cc2o1 | – | – | – | – | –
Cc1nc(N2CCOCC2)c2oc3ccccc3c2n1 | – | – | – | – | –
COc1c(/C=N/Nc2ccc([N+](=O)[O-])cc2[N+](=O)[O-])c(C)nn1-c1ccccc1 | – | – | – | – | –
COC(=O)Cc1c(O)ccn(Cc2cccc3ccccc23)c1=O | – | – | – | – | –
COc1ccccc1NC(=O)/C(=C\c1cccnc1)NC(=O)c1ccc(C)cc1 | 42 | – | – | – | –
CN(c1ccc(OCC(=O)OCC(=O)Nc2ccccc2)cc1)S(=O)(=O)c1ccc(F)cc1 | – | – | – | – | –
CCC(=O)N1CCN(c2ccc(NC(=O)c3cc4ccccc4o3)cc2Cl)CC1 | – | – | 79 | · | –
Cc1cccc(Nc2n[nH]c(=S)s2)c1C | – | – | – | – | –
COc1cc(NC(=O)NCc2ccco2)ccc1-c1ccc(NC(=O)NCc2ccco2)cc1OC | · | – | 74 | – | –
Cc1occc1C(=O)N/N=C/C1=C(N2CCOCC2)C(=C/c2ccc(Cl)cc2Cl)/CC1 | – | – | 86.4 | – | –
CCCCCCN1C=C/C(=C\C=C(C#N)C#N)c2ccccc21 | – | – | 76 | – | –
CCOc1ccc(C(C(=O)NCC2CCCO2)N(Cc2ccccc2)C(=O)c2snc(C(N)=O)c2N)cc1 (stereo not given) | 88.0 | – | – | – | –
O=C(c1ccccc1O)N1N=C(C(F)(F)F)CC1(O)c1ccc([N+](=O)[O-])cc1 (stereo not given) | – | – | 71 | – | –
SMILES | CAL PDZ FP-1 | ATG4B inh | SR-BI DiI inh | CAL PDZ FP-2 | SR-BI uptake up
CC(C)(CC(=O)O)CC(=O)Nc1ccc(Oc2ccc(C(C)(C)C)cc2)nc1 | · | – | · | · | ·
COc1ccc(S(=O)(=O)N(C(C)=O)c2ccc3oc(=O)sc3c2)cc1 | 89.4 | – | – | – | –
N#Cc1ccc(COC(=O)c2cnc(Cl)c(Cl)c2)cc1 | 48 | – | – | – | –
O=C(CN1CCN(c2ccc(O)cc2)CC1)N1CCc2ccccc21 | 49.3 | – | – | – | –
O=C(NC(=S)N(CCO)Cc1ccccc1)c1ccc(S(=O)(=O)N2CCCC2)cc1 | – | – | – | – | –
O=C(COC(=O)C1CCC(N2C(=O)C3C4CCC(C4)C3C2=O)CC1)c1ccc(F)cc1 (stereo not given) | 79 | – | – | – | –
S=C(Nc1ccccc1)N1CCN(c2ccccc2)CC1 | · | – | – | – | –
